Compound activity from PubChem BioAssay.
MPTP inh: mitochondrial permeability transition pore inhibitors, primary screen, biochemical, isolated mouse mitochondria, absorbance; inhibition, % at 10 µM; 1.4% of 360,000 active; Ca2+ swelling absorbance, 30 min; AID 602449, 2012;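 active means inhibition of 50% or more, scaled per plate between neutral and stimulator controls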
procasp7 counter: procaspase-7 activators, primary screen, counter-screen for procaspase-3 activator project, biochemical, absorbance, HTS, human; 0.093% of 330,000 active; recombinant procaspase-7, Ac-DEVD-pNA absorbance 405 nm; D23A/D198A/D206A triple mutant, cannot self-cleave; scale: DMSO 0, 5 µM enzyme 100; activation, % at 8.5 µM; AID 463210, 2010; Caspase-7 (Homo sapiens), P55210;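 active means percent activation above the screen-wide mean plus 3 SD, cut at about 25% in these data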
Target sequence (P55210 whole entry D23A/D198A/D206A): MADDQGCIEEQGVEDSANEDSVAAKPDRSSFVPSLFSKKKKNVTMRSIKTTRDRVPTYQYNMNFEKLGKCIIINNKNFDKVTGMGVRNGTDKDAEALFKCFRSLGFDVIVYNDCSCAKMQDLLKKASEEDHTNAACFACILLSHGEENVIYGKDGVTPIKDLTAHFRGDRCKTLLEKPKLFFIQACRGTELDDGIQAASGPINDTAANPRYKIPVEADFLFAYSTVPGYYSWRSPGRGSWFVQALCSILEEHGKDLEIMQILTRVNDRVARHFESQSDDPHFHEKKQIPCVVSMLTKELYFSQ
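Replicates: singlicate. Assay system: Procaspase-7 triple mutant (PC-7 D3A). Signal: 405 nm absorbance of p-nitroaniline. Times: 1 h preincubation, 2 h reaction. Buffer or medium: Zinc-free HEPES pH 7.4 with 300 mM NaCl, 0.01% Triton X-100. Also added: DEVD-pNA substrate. Benchmarks: DMSO wells as 0%, DMSO with 5 µM added PC-7 as 100%.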
NR3A LBD binder: binders of NR3A ligand-binding domain, primary screen, biophysical, differential scanning fluorimetry, uHTS. NR3A LBD differential scanning fluorimetry, Tm shift; 0% = protein alone, 100% = glycine-bound protein. Glutamate receptor ionotropic, NMDA 3A (GRIN3A) ligand-binding domain. 2.5% of 340,000 active. Tm shift relative to glycine control, % at 25 µM. AID 1259313, 2017;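 active means melting temperature shift of at least 10% of the positive control shift, at one fixed dose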
aDG glyco up: activators of alpha-DG glycosylation, primary screen, uHTS, Pro5-aDG cells, AlphaScreen. alpha-DG glycosylation AlphaScreen (IIH6); 0% Pro5, 100% B10-LARGE cell signal. 0.22% of 360,000 active. activation, % at 10 µM;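 active means activation of at least 8% versus controls, or a plate z-score of at least 8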;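 further: Pro5 are CHO cells carrying HIG-tagged alpha-DG that lacks glycosylation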
proCasp3 act: activators of human procaspase-3 D3A mutant, primary screen, biochemical, absorbance, PC-3 D3A mutant, single concentration | Caspase-3 (Homo sapiens), P42574 | recombinant procaspase-3 D3A, Ac-DEVD-pNA absorbance 405 nm | activation, % at 8.5 µM | 0.11% of 330,000 active | AID 463141, 2010;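 active means activation above the mean of all tested compounds plus 3 SD, cut at about 21% in these data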
Target sequence (P42574 whole entry D9A/D28A/D175A): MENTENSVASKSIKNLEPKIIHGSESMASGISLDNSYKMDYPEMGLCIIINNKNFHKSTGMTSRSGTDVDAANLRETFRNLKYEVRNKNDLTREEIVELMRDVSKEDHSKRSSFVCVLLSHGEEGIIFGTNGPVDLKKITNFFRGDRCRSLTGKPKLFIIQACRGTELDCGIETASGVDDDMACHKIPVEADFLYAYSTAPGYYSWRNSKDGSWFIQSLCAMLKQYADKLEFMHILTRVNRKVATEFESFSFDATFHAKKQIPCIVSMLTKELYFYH
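assay system = Procaspase-3 D3A mutant | signal = absorbance at 405 nm, 0 and 120 min | times = 1 h preincubation plus 2 h reaction at 25 °C | repeats = single replicate | read-out = % activation between DMSO and enzyme-spiked controls | medium = Zinc-free HEPES saline buffer with Triton X-100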
Rh123 counter: fluorescence retest of MPTP screen hits in isolated mitochondria, single concentration; 78% of 5,000 active; inhibition, % at 10 µM; membrane potential, Rhodamine 123 fluorescence; shares compounds with MPTP inh; in the data active means inhibition above about 22%
MPTP swell DR: mitochondrial permeability transition pore inhibitors, dose response, biochemical, absorbance, uHTS hits; shares compounds with MPTP inh; isolated mitochondria swelling; IC50, µM; 58% of 780 active; AID 651561, 2012; in the data active means IC50 below about 20 µM
MPTP cs DR: fluorescent counter-screen in isolated mitochondria, dose response, counter-screen for MPTP inhibitor project, biochemical, fluorescence, uHTS hits | shares compounds with MPTP inh | isolated mitochondria counterscreen, fluorescence read-out | IC50, µM | 49% of 780 active; in the data active means IC50 below about 80 µM
Of the large screens only hits and unclear results are named; the others gave an inactive call (follow-up assays come after a bar, where shown); ! = not confirmed by another sample. The list is not random: actives were taken first. Their share in the collection is about 3.7%.

COc1cc(NC(=O)c2ccccc2Cl)ccc1NC(=O)c1cccs1	none
COc1ccccc1NS(=O)(=O)c1ccc(C)c(NS(=O)(=O)c2cc(NC(C)=O)ccc2OC)c1	none (no result: procasp7 counter, proCasp3 act)
CN1CCN(c2ncnc3c2ncn3[C@H]2CN(Cc3ccccc3)C[C@@H](CO)O2)CC1	none (no result: procasp7 counter, NR3A LBD binder, proCasp3 act)
CC1=C(C(=O)N(C(C)C)C(C)C)CC(CC(=O)NCCN2CCOCC2)C(=O)N1CCC1=CCCCC1 (configuration not stated)	none (no result: procasp7 counter, NR3A LBD binder, proCasp3 act)
C#CCOCCOCCOCCNc1nc(N2CCN(C(=O)[C@H]([C@@H](C)CC)n3cc([C@@H](N)CC(C)C)nn3)CC2)nc(N2CCN(C(=O)[C@H](CCCCN)n3cc([C@@H](N)C(C)CC)nn3)CC2)n1 (some centres not stated)	MPTP inh 76 | Rh123 counter inactive | MPTP swell DR 2.4 | MPTP cs DR inactive
Oc1c(Cl)cc(Cl)cc1C1=NNC(c2ccc(Cl)cc2)C1 (configuration not stated)	MPTP inh 68 (no result: procasp7 counter, proCasp3 act) | Rh123 counter 30
CCN1CCN(c2cc(SC(C)C)nc(-c3ccc(OC)cc3)n2)CC1	MPTP inh 78 (no result: procasp7 counter, proCasp3 act) | Rh123 counter inactive | MPTP swell DR 10 | MPTP cs DR 62
CCOC(=O)C1=CN(Cc2cccc(F)c2)S(=O)(=O)N(C)C1CCc1ccccc1 (configuration not stated)	none
O=C(N/C=C\c1ccccc1)NCc1ccc(Cl)cc1Cl	none
Cc1ccc(-n2c(SCC(=O)NC3CCS(=O)(=O)C3)nc3ccccc3c2=O)c(C)c1 (configuration not stated)	none (no result: procasp7 counter, NR3A LBD binder, proCasp3 act)
C=CCN(CC=C)C(=O)c1ccc2nc(Cc3ccc(OC)c(OC)c3)oc2c1	MPTP inh 50 | Rh123 counter inactive | MPTP swell DR inactive | MPTP cs DR 43
Cc1cc(C(=O)CSc2nc3ccccc3c(=O)n2C)c(C)n1Cc1ccc2c(c1)OCO2	MPTP inh 96.8 | Rh123 counter 93.8
O=C(NCCCNc1ccc(C(F)(F)F)cc1[N+](=O)[O-])c1ccc(Cl)cc1	MPTP inh 57.9 | Rh123 counter 73.9
COCCCn1cc(CN2CC(N3CCSCC3)CS2(=O)=O)nn1 (configuration not stated)	none (no result: procasp7 counter, NR3A LBD binder, proCasp3 act)
c1ccc2sc(NC3=NCN(C4CCCCCC4)CN3)nc2c1	MPTP inh 95, aDG glyco up 4.4 | Rh123 counter inactive
CC(C)(CCc1ccccn1)C(=O)CCCc1ccccn1	none (no result: procasp7 counter, proCasp3 act)
COc1ccccc1C(=O)Nc1ccc(S(=O)(=O)N2CCCC2)cc1	none
O=C(CNc1ccccc1)N/N=C/c1cn(-c2ccccc2)nc1-c1ccccc1	none
COC(=O)[C@]1(C)N[C@H](CN(C)C(=O)Nc2ccc(C(F)(F)F)cc2)[C@@H]2C(=O)N(C)C(=O)[C@@H]21	none
CN1CCN(C2=Cc3ccc(Cl)cc3Sc3ccc(F)cc32)CC1	MPTP inh 95 | Rh123 counter inactive
CC(=O)Nc1cccc(NC(=S)Nc2ccc(F)c(Cl)c2)c1	MPTP inh 95, NR3A LBD binder 12 | Rh123 counter 87
CCOC(=O)N1CCC(N(C(=O)Nc2ccc(Cl)c(Cl)c2)C(C)CC)CC1 (configuration not stated)	MPTP inh 79.6 | Rh123 counter 94.7
Cc1c(Cc2ccccc2)sc(/N=C/c2ccc3ccccc3c2)c1C(N)=O	none
CCCCc1ccc(NC(=S)Nc2ccc(Cl)c(S(=O)(=O)N(C)C)c2)cc1	MPTP inh 97 | Rh123 counter 76
CCCCOCCCNS(=O)(=O)c1ccccc1	none
COC1CCCCC1NS(=O)(=O)c1ccc(Cl)cc1 (configuration not stated)	none
CCCCc1ccc(NC(=S)Nc2cccnc2)cc1	MPTP inh 80 | Rh123 counter 73
COc1ccc(NS(=O)(=O)c2cccc(NC(=O)c3ccc(Cl)nc3)c2)cc1	MPTP inh 100, aDG glyco up 8.5 | Rh123 counter 94
CC(C)CC(C(=O)Nn1cnnc1)N1C(=O)c2ccccc2C1=O (configuration not stated)	none
CC(=O)Nc1ccc(NC(=O)CCCc2c[nH]c3ccccc23)cc1	none
Nc1nc(N2CCN(C/C=C/c3ccccc3)CC2)nc2ccccc12	MPTP inh 63 | Rh123 counter inactive | MPTP swell DR inactive | MPTP cs DR 59
COc1cccc(NC(=O)C2(C)CCN2CCc2ccccc2)c1 (configuration not stated)	none (no result: procasp7 counter, NR3A LBD binder, proCasp3 act)
COc1ccc(/C=C/C(=O)Nc2ccccc2C(=O)N2CCCC2)cc1	none
CC(C)c1ccc(-c2csc(NC(=O)c3cccs3)c2C(=O)O)cc1	MPTP inh 62 | Rh123 counter 56
C#CCOCCOCCOCCNc1nc(N2CCN(C(=O)[C@H](CCCN=C(N)N)n3cc(C(N)[C@@H](C)CC)nn3)CC2)nc(N2CCN(C(=O)[C@H](CCCCN)n3cc([C@@H](N)[C@H](C)CC)nn3)CC2)n1 (some centres not stated)	MPTP inh 101 | Rh123 counter inactive | MPTP swell DR 1.5 | MPTP cs DR inactive
CCOC(=O)Cc1ccc(Nc2nc3cc(-c4ccccc4C)sc3c(=O)n2C)cc1	none (no result: procasp7 counter, NR3A LBD binder, proCasp3 act)
O=C1c2c(-c3ccc(Br)cc3)noc2CCN1Cc1cn(-c2ccccc2)nn1	none (no result: procasp7 counter, NR3A LBD binder, proCasp3 act)
Clc1ccc(C(c2ccccc2Cl)C(Cl)Cl)cc1 (configuration not stated)	MPTP inh 61 | Rh123 counter inactive | MPTP swell DR inactive | MPTP cs DR inactive
NC(=O)NN=C1CCC(OCc2ccccc2)CC1CC(=O)O (configuration not stated)	none (no result: procasp7 counter, NR3A LBD binder, proCasp3 act)
Cn1c(=N)n(CC(O)c2cccc3ccccc23)c2ccccc21 (configuration not stated)	MPTP inh 90 | Rh123 counter inactive | MPTP swell DR 3.4 | MPTP cs DR 37
CCCCCCc1cc2cc(-c3nnc(-c4ccccc4OC)o3)c(=O)oc2cc1O	MPTP inh 83.9, NR3A LBD binder 23.8 | Rh123 counter inactive
C=CCC1(CC=C)CCCN1C(=O)c1cc(COc2cncc(Cl)c2)on1	MPTP inh 76.9 (no result: NR3A LBD binder) | Rh123 counter 96.0
Cc1cccc(OCCC(=O)Nc2ccc(F)c(Cl)c2)c1	MPTP inh 78 | Rh123 counter 79
CCc1nnc(NC(=O)CSc2nc(-c3ccc(F)cc3)cc(-c3ccccc3)c2C#N)s1	none (no result: procasp7 counter, proCasp3 act)
